Numbered stars: 1 amine (or outer) side, 2 acyl side, 3 side chain; on linkers, the order of the positions; unused ones are H or OH. Peptide text beside a SMILES is read from it. * marks the point of attachment. AMC = Cc1cc(=O)oc2cc(N*)ccc12; Suc = O=C(CCC(=O)[*:2])[*:1]; Cbz = O=C(OCc1ccccc1)*
Legend:
proteasome = molecular target: T1, proteasome (Homo sapiens, UniProt P28074); test: Proteasome stimulation in cells detected with TAS probes; assay type: cell-based; conditions: cells dosed 1 h with stimulator, washed, TAS3 added, monitored over 60 min
T1 sequence (P28074 60-263): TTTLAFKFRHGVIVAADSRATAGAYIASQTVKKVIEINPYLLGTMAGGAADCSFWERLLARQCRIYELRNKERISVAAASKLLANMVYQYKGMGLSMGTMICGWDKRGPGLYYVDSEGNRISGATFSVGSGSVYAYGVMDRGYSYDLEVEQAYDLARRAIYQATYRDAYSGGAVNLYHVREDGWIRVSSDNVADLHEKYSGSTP
Procedure, shortened: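 Cells (A549, 5000/well, adhered) were pretreated 1 h with test compound in culture medium and washed three times with PBS. They were then given 10 μM probe in modified KRBH buffer, and fluorescence was read on a plate reader for […]. After 25 min equilibration each well was zeroed, linear regression was fitted, and activity was expressed as % of the DMSO control.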

A549 cells = test: Live-cell probe cleavage in A549 cells, with or without proteasome inhibitors; assay type: cell-based; conditions: 10 μM probe, monitored over 60 min
20S CP = 20S CP (Homo sapiens, UniProt P28074); test: LC/MS assay of library peptide cleavage by 20S CP; assay type: biochemical; conditions: 12 μM peptide, 9 nM 20S CP, 50 mM Tris pH 7.4, 37 °C, 1 h, triplicate
Procedure, shortened: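 Peptide stocks were 600 μM in DMSO, diluted to 12 μM final in 50 mM Tris pH 7.4. One triplicate got purified 20S CP (9 nM final) and the other buffer alone; both ran 1 h at 37 °C. An equal volume of acetonitrile denatured the enzyme. LC/MS EIC peak areas of intact peptide were scaled to the buffer-control mean (set to 1) to give fraction remaining. The four-mer product mass confirmed the cleavage site.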

MM.1R = test: Cell viability; assay type: cell-based; conditions: 48 h, read-out: IC50 (cell viability)

For `CC(C)c1ccc2c(c1)c(SC(C)(C)C)c(CC(C)(C)C(=O)O)n2Cc1ccc(Cl)cc1` [MK-886], which “proteasome stimulation (% activity vs DMSO control)” value (proteasome) is on record?
Its value is “strong stimulators”.

How did the “fluorescence signal (RFU) in cells compared to TAS1” value (A549 cells) turn out when `Cc1cc(=O)oc2cc(NC(=O)[C@H](Cc3ccc(O)cc3)NC(=O)[C@@H](NC(=O)[C@H](CC(C)C)NC(=O)[C@H](CC(C)C)NC(=O)CCC(=O)O)C(C)C)ccc12` [Suc-LLVY-AMC] (Suc-LLVY-{AMC}) was run?
Its value is “significantly lower”.

Which “cleavage by 20S CP (in words)” value (20S CP) does the source give for D-Phe here?
The value was “did not accept”.

`CC(C)C[C@@H](C=O)NC(=O)[C@H](CC(C)C)NC(=O)[C@H](CC(C)C)NC(=O)OCc1ccccc1` [MG-132] (Cbz-Leu-Leu-Leu-aldehyde) was tested. Which IC50 (MM.1R) did it give?
Its IC50 is 264 nM.

Source: paper PMC8319958 (ACS chemical biology, 2020)
